Experimental data: ChEMBL document CHEMBL3856288, “Amidate Prodrugs of Deoxythreosyl Nucleoside Phosphonates as Dual Inhibitors of HIV and HBV Replication” (J Med Chem, 2016)

Columns and labels:
[1] = tested on: Human immunodeficiency virus 1; test: Antiviral activity against HIV1 3B infected in human MT2 cells assessed as protection against virus-induced cytopathic effect after 5 days by XTT assay; type: functional, cell-based; conditions: Human immunodeficiency virus 1, 3B, MT2, 120 h
[2] = Cytotoxicity against human MT4 cells assessed as decrease in cell viability after 5 days by MTT assay; type: toxicity, cell-based
[3] = Antiviral activity against HIV2 ROD infected in human MT4 cells assessed as protection against virus-induced cytopathic effect after 5 days by MTT assay; type: functional, cell-based, Human immunodeficiency virus type 2 (ISOLATE ROD); conditions: Human immunodeficiency virus 2, MT4, 120 h
[4] = tested on: Human immunodeficiency virus 1; test: Antiviral activity against HIV1 3B infected in human MT4 cells assessed as protection against virus-induced cytopathic effect after 5 days by MTT assay; type: functional, cell-based; conditions: Human immunodeficiency virus 1, 3B, MT4, 120 h
[5] = Selectivity ratio of CC50 for human HepG2(2.2.15) cells to EC50 for reduction in HBV ayw1 extracellular DNA copy number; conditions: read-out: Ratio CC50/EC50
Procedure, shortened: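 HepG2 2.2.15 cells (two HBV ayw1 genome copies), 1.5 × 10^4 cells/well in DMEM with 2% FBS and G418; compound dosed in triplicate and medium renewed on day 3. On day 6, Pronase-treated supernatant HBV DNA measured by TaqMan qPCR against a standard curve, giving EC50. MTS uptake gave CC50, and the ratio was calculated from these.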

[6] = Cytotoxicity against human HepG2(2.2.15) cells assessed as reduction in cell viability by MTS assay; type: toxicity, cell-based
Procedure, shortened: (§1)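 HepG2 2.2.15 cells (stable line carrying two copies of the HBV ayw1 genome) were seeded at 1.5 × 10^4 cells/well in DMEM with 2% FBS and G418. After 16−24 h, compound was added in triplicate, and medium plus compound was renewed on day 3. On day 6, supernatant was Pronase-treated and extracellular HBV DNA was quantified by TaqMan qPCR against an HBV DNA standard curve to give EC50/EC90. Cell viability was read by MTS uptake to give CC50.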

[7] = Selectivity index, ratio of CC50 for human MT4 cells to EC50 for HIV1 3B infected in human MT4 cells; type: toxicity, cell-based; conditions: read-out: Ratio CC50/EC50
[8] = Selectivity index, ratio of CC50 for human MT4 cells to EC50 for HIV2 ROD infected in human MT4 cells; type: toxicity, cell-based; conditions: read-out: Ratio CC50/EC50
Hepatitis B virus [9] = test: Antiviral activity against HBV ayw1 infected in human HepG2(2.2.15) cells assessed as reduction in viral replication by measuring extracellular viral DNA copy number after 6 days by real-time qPCR method; type: functional, cell-based; conditions: ayw1, HepG2 2.2.15, 144 h; procedure, shortened: as §1
[10] = Drug level in pH 8 phosphate buffer treated with 1'alpha-(Adenin-9-yl)-2'-deoxy-3'-O-{[N-(diisoamyl-L-aspartate)](phenoxy)methylphosphonoamidate}-L-threose at 2 mg measured every 30 mins for 14 hrs by RP-HPLC/mass spectra analysis
[11] = Selectivity ratio of CC50 for human HepG2(2.2.15) cells to EC50 for reduction in HBV ayw1 intracellular DNA copy number; type: ADME, cell-based; conditions: read-out: Ratio CC50/EC50
Procedure, shortened: (§2)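 The protocol was the same as the primary HepG2 2.2.15 assay (triplicate dosing, medium plus compound renewed on day 3, 6-day course). At the end, total intracellular DNA was isolated from the cells and HBV DNA copy number was measured by TaqMan qPCR to give EC50/EC90. CC50 came from MTS viability, and SI was taken as CC50/EC50.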

Hepatitis B virus [12] = test: Antiviral activity against HBV ayw1 infected in human HepG2(2.2.15) cells assessed as reduction in viral replication by measuring intracellular viral DNA copy number after 6 days by real-time qPCR method; type: functional, cell-based; conditions: ayw1, HepG2 2.2.15, 144 h; procedure, shortened: as §2
[13] = Half life in human liver microsomes at 0.1 uM in presence of NADPH-regenerating system by HPLC MS/MS method; type: ADME
Procedure, shortened: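 Pooled liver microsomes preincubated 10 min at 37 °C with NADPH-regenerating system (1 mM NADP, 5 mM G6P, 1 U/mL G6PDHase) in phosphate buffer pH 7.4, 3 mM MgCl2, 1 mM EDTA; compound added at 0.1 μM final; samples at 0, 15, 30, 45, 60 min quenched in acetonitrile/methanol, analysed by HPLC MS/MS.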

[14] = Half life in human liver S9 fraction at 100 uM by HPLC-UV method; type: ADME, subcellular
Procedure, shortened: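 Incubation started by adding human liver S9 fraction (4 mg/mL) at 37 °C; aliquots at 0, 10, 20, 30, 60 min quenched in acetonitrile, centrifuged, supernatant analysed by C18 HPLC with UV at 260 nm; parent peak area versus time 0 gave percent remaining and half-life.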

| Compound | EC50 (Hepatitis B virus [9]) | EC90 (Hepatitis B virus [9]) | EC50 (Hepatitis B virus [12]) | EC90 (Hepatitis B virus [12]) | EC50 [1] | CC50 at 120 h [2] | EC50 [3] | EC50 [4] | selectivity ratio [5] | CC50 [6] | selectivity ratio [7] | selectivity ratio [8] | Drug metabolism [10] | selectivity ratio [11] | half-life at 0.1 µM [13] | half-life at 100 µM [14] |
| --- | --- | --- | --- | --- | --- | --- | --- | --- | --- | --- | --- | --- | --- | --- | --- | --- |
| C[C@H](Cn1cnc2c(N)ncnc21)OCP(=O)(O)O [TENOFOVIR ANHYDROUS] |  |  |  |  | 5 µM |  |  |  |  |  |  |  |  |  |  |  |
| CCCOC(=O)[C@H](Cc1ccccc1)NP(=O)(CO[C@H]1CO[C@@H](n2cc(C)c(=O)[nH]c2=O)C1)N[C@@H](Cc1ccccc1)C(=O)OCCC | 0.28 µM | > 10 µM |  |  |  | 56.6 µM | 0.0204 µM | 0.0292 µM | > 36 | > 10 µM | 1970 | 2780 |  |  |  |  |
| CC(C)CCOC(=O)C[C@H](NP(=O)(O)CO[C@H]1CO[C@@H](n2cnc3c(N)ncnc32)C1)C(=O)OCCC(C)C |  |  |  |  |  |  |  |  |  |  |  |  | Metabolite detected |  |  |  |
| CC(C)OC(=O)[C@H](C)NP(=O)(CO[C@H]1CO[C@@H](n2cnc3c(N)ncnc32)C1)Oc1ccccc1 (some centres not stated) | 0.03 µM | > 10 µM |  |  |  | 61.8 µM | 0.0535 µM | 0.103 µM | > 333 | > 10 µM | 597 | 1150 |  |  | > 1 h | > 1 h |
| Cc1cn([C@H]2C[C@@H](OCP(=O)(N[C@@H](CC(=O)OCCC(C)C)C(=O)OCCC(C)C)Oc3ccccc3)CO2)c(=O)[nH]c1=O (some centres not stated) | 0.25 µM | > 100 µM |  |  |  | 42.2 µM | 0.011 µM | 0.0173 µM | 136 | 34 µM | 2350 | 3860 |  |  |  |  |

Second part, led by results:

| EC50 (Hepatitis B virus [9]) | EC90 (Hepatitis B virus [9]) | EC50 (Hepatitis B virus [12]) | EC90 (Hepatitis B virus [12]) | Compound | EC50 [1] | CC50 at 120 h [2] | EC50 [3] | EC50 [4] | selectivity ratio [5] | CC50 [6] | selectivity ratio [7] | selectivity ratio [8] | Drug metabolism [10] | selectivity ratio [11] | half-life at 0.1 µM [13] | half-life at 100 µM [14] |
| --- | --- | --- | --- | --- | --- | --- | --- | --- | --- | --- | --- | --- | --- | --- | --- | --- |
| 79.6 µM | > 100 µM |  |  | Nc1ncnc2c1ncn2[C@@H]1OC[C@H](OCP(=O)(O)O)[C@H]1F |  | 262 µM | ≥ 214 µM | ≥ 222 µM |  | > 100 µM |  |  |  |  |  |  |
| 0.01 µM | > 2 µM | < 0.01 µM | > 2 µM | Nc1ccn([C@@H]2CS[C@H](CO)O2)c(=O)n1 [LAMIVUDINE] |  | > 87.2 µM |  |  | > 200 | > 2 µM | > 39 | > 10 |  | > 254 |  |  |
| > 100 µM | > 100 µM |  |  | Nc1ccn([C@H]2C[C@@H](OCP(=O)(O)O)CO2)c(=O)n1 |  | > 343 µM | > 343 µM | > 343 µM |  | > 100 µM |  |  |  |  |  |  |
| > 100 µM | > 100 µM |  |  | CC(C)OC(=O)[C@H](C)NP(=O)(CO[C@H]1CO[C@@H](n2ccc(N)nc2=O)C1)N[C@@H](C)C(=O)OC(C)C |  | ≥ 193 µM | > 193 µM | > 193 µM |  | > 100 µM |  |  |  |  |  |  |
| 40.2 µM |  |  |  | Cc1cn([C@H]2C[C@@H](OCP(=O)(O)O)CO2)c(=O)[nH]c1=O |  | 297 µM | 23.6 µM | 27.1 µM | > 2.49 | > 100 µM | 11 | 13 |  |  |  |  |
